Legend:
[1] = Cell cycle arrest in human U937 cells assessed as accumulation at G2/M phase at 2 ug/ml after 48 hrs by propidium iodide staining-based flow cytometric analysis (reference value: 16.6%); format: functional; details: U-937
Method in brief: (§1)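 U937 cells in complete RPMI 1640 (10% FBS, 25 mM HEPES, 2 mM glutamine) seeded at 2 × 10^6 cells/ml in flasks, recovered 24 h, then treated with compounds in DMSO (2 µg/ml). Cisplatin (10 µM) served as positive control and DMSO as negative control. Cells were harvested at 24 or 48 h and stained with propidium iodide. Phase percentages were gated on singlet cells by flow cytometry. Three independent experiments.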

[2] = system: U-937; test: Cytotoxicity against human U937 cells assessed as cell survival after 24 hrs by XTT assay; format: functional, cell-based
[3] = Cell cycle arrest in human U937 cells assessed as accumulation at G0/G1 phase at 2 ug/ml after 24 hrs by propidium iodide staining-based flow cytometric analysis (reference value: 41.7%); format: functional; details: U-937; method in brief: as §1
[4] = system: U-937; test: Induction of apoptosis in human U937 cells assessed as necrotic cells at 2 ug/ml after 24 hrs by annexin V-FITC/propidium iodide staining-based flow cytometry (reference value: 24.7%); format: functional
[5] = Cell cycle arrest in human U937 cells assessed as accumulation at G2/M phase at 2 ug/ml after 24 hrs by propidium iodide staining-based flow cytometric analysis (reference value: 12.5%); format: functional; details: U-937; method in brief: as §1
[6] = system: DU-145; test: Cytotoxicity against human DU145 cells assessed as cell survival after 48 hrs by XTT assay; details: DU-145, 48 h
[7] = Cytotoxicity against human SNO cells assessed as cell survival after 48 hrs by XTT assay
[8] = Cell cycle arrest in human U937 cells assessed as accumulation at S phase at 2 ug/ml after 48 hrs by propidium iodide staining-based flow cytometric analysis (reference value: 25.7%); format: functional; details: U-937; method in brief: as §1
[9] = Cell cycle arrest in human U937 cells assessed as accumulation at S phase at 2 ug/ml after 24 hrs by propidium iodide staining-based flow cytometric analysis (reference value: 30.7%); format: functional; details: U-937; method in brief: as §1
[10] = system: U-937; test: Induction of apoptosis in human U937 cells assessed as necrotic cells at 2 ug/ml after 48 hrs by annexin V-FITC/propidium iodide staining-based flow cytometry (reference value: 1.4%); format: functional
[11] = system: U-937; test: Induction of apoptosis in human U937 cells assessed as early apoptotic cells at 2 ug/ml after 24 hrs by annexin V-FITC/propidium iodide staining-based flow cytometry (reference value: 6.3%); format: functional
[12] = system: U-937; test: Induction of apoptosis in human U937 cells assessed as late apoptotic cells at 2 ug/ml after 24 hrs by annexin V-FITC/propidium iodide staining-based flow cytometry (reference value: 3%); format: functional
[13] = system: U-937; test: Induction of apoptosis in human U937 cells assessed as viable cells at 2 ug/ml after 24 hrs by annexin V-FITC/propidium iodide staining-based flow cytometry (reference value: 66%); format: functional; details: U-937, 24 h, read-out: Activity
[14] = system: HeLa; test: Cytotoxicity against human HeLa cells assessed as cell survival after 48 hrs by XTT assay
[15] = system: U-937; test: Induction of apoptosis in human U937 cells assessed as late apoptotic cells at 2 ug/ml after 48 hrs by annexin V-FITC/propidium iodide staining-based flow cytometry (reference value: 11.7%); format: functional
[16] = system: MCF7; test: Cytotoxicity against human MCF7 cells assessed as cell survival after 48 hrs by XTT assay; details: MCF7, 48 h
[17] = system: U-937; test: Induction of apoptosis in human U937 cells assessed as early apoptotic cells at 2 ug/ml after 48 hrs by annexin V-FITC/propidium iodide staining-based flow cytometry (reference value: 5.7%); format: functional
[18] = system: U-937; test: Induction of apoptosis in human U937 cells assessed as viable cells at 2 ug/ml after 48 hrs by annexin V-FITC/propidium iodide staining-based flow cytometry (reference value: 81.3%); format: functional; details: U-937, 48 h, read-out: Activity
[19] = Cell cycle arrest in human U937 cells assessed as accumulation at G0/G1 phase at 2 ug/ml after 48 hrs by propidium iodide staining-based flow cytometric analysis (reference value: 54.6%); format: functional; details: U-937; method in brief: as §1
[20] = Cell cycle arrest in human U937 cells assessed as accumulation at subG1 phase at 2 ug/ml after 24 hrs by propidium iodide staining-based flow cytometric analysis (reference value: 15.1%); format: functional; details: U-937; method in brief: as §1
[21] = Cell cycle arrest in human U937 cells assessed as accumulation at subG1 phase at 2 ug/ml after 48 hrs by propidium iodide staining-based flow cytometric analysis (reference value: 1.1%); format: functional; details: U-937; method in brief: as §1
[22] = system: U-937; test: Induction of apoptosis in human U937 cells assessed as caspase 3/7 activation at 2 ug/ml after 24 hrs by fluorescence reader relative to control; format: functional
Method in brief: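 U937 cells (2 × 10^6/ml, 24 h recovery) were exposed for 24 h to compounds in DMSO (2 µg/ml), with cisplatin 10 µM and DMSO controls. Cells were pelleted and resuspended in RPMI, at least 2 × 10^5 cells per well. (DEVD)2 substrate was added and cells incubated 2 h at 37 °C, 5% CO2, resuspended every 20 min. Fluorescence was read at 544/590 and 544/620 nm.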

[23] = system: PBMC; test: Cytotoxicity against human PBMC assessed as cell survival after 24 hrs by fluorescence assay

Compound | IC50 [6] [µM] | IC50 [7] [µM] | IC50 [14] [µM] | IC50 [16] [µM] | further results
Cc1cc(Cl)c2c(c1O)C(=O)C=CC2=O | 9.3 | 9.4 | 10.1 | 10 | Activity [1]: 5.3%; Activity [2]: Not toxic; Activity [3]: 65.6%; Activity [4]: 49.6%; Activity [5]: 4.5%; Activity [8]: 14.1%; Activity [9]: 11.4%; Activity [10]: 60.1%; Activity [11]: 17.1%; Activity [12]: 28.3%; viability at 2 µg/mL [13]: 5%; Activity [15]: 36.1%; Activity [17]: 1.9%; viability at 2 µg/mL [18]: 1.9%; Activity [19]: 62.2%; Activity [20]: 18.1%; Activity [21]: 17.9%
Cc1cc(O)c2c(c1Cl)C(=O)C=CC2=O | 29.5 | 17.2 | 13.5 | 15.7 | Activity [1]: 5.4%; Activity [2]: Not toxic; Activity [3]: 60.9%; Activity [5]: 5.4%; Activity [8]: 10.5%; Activity [9]: 16.2%; Activity [19]: 30.2%; Activity [20]: 17.1%; Activity [21]: 53.5%
CC(=O)Oc1cc(C)cc2c1C(=O)C=CC2=O | 24.1 | 28.1 | 17.2 | 14.7 | –
Cc1ccc2c(c1O)C(=O)C=CC2=O | 15.4 | 19 | 16.4 | 15.3 | Activity [1]: 7%; Activity [3]: 43%; Activity [4]: 28.3%; Activity [5]: 8.6%; Activity [8]: 14.6%; Activity [22]: -5.14%; Activity [9]: 14.2%; Activity [10]: 30.3%; Activity [11]: 24.8%; Activity [12]: 31.4%; viability at 2 µg/mL [13]: 15.5%; Activity [15]: 43.2%; Activity [17]: 6.4%; viability at 2 µg/mL [18]: 20.1%; Activity [19]: 62.9%; Activity [20]: 33.8%; Activity [21]: 15%
CC(=O)Oc1c(C)cc(Cl)c2c1C(=O)C=CC2=O | 12.5 | 28.6 | 21.8 | 18.7 | –
COc1cc(C)cc2c1C(=O)C=CC2=O | 30.7 | 22.5 | 21.1 | 15.3 | –
COc1c(C)cc(Cl)c2c1C(=O)C=CC2=O | 36.5 | 44.9 | 41.5 | 16.2 | –
COc1cc(C)c(Cl)c2c1C(=O)C=CC2=O | 26.6 | 24.6 | 19.1 | 20.6 | –
CC(=O)Oc1cc(OC(C)=O)c2c(OC(C)=O)cc(C)cc2c1OC(C)=O | 64.6 | 25 | 22.4 | 82 | –
CC(=O)Oc1cc(OC(C)=O)c2c(OC(C)=O)cc(C)c(Cl)c2c1OC(C)=O | 59.6 | 56.9 | 52.9 | 51.1 | –
Cc1cc(O)c2c(c1)C(=O)C(O)=CC2=O | 6.8 | 23.2 | 5.3 | 14.6 | Activity [1]: 7.3%; Activity [3]: 53.4%; Activity [5]: 15.5%; Activity [8]: 16.1%; Activity [22]: 7.39%; Activity [9]: 27.3%; IC50 [23]: 54 µM; Activity [19]: 65.1%; Activity [20]: 3%; Activity [21]: 10.6%
CCOc1cc(C)c(Cl)c2c1C(=O)C=CC2=O | 25.4 | 44.2 | 19 | 40 | –
CCOc1cc(C)cc2c1C(=O)C=CC2=O | 15 | 25.3 | 29.7 | 23.7 | –
CC(=O)Oc1cc(C)c(Cl)c2c1C(=O)C=CC2=O | 25.5 | 28.8 | 26.2 | 37.9 | –
Cc1cc(O)c2c(c1Br)C(=O)C=CC2=O | 46.3 | 14.9 | 11.3 | 15.5 | Activity [1]: 17.7%; Activity [2]: Not toxic; Activity [3]: 63.3%; Activity [4]: 67.1%; Activity [5]: 4.6%; Activity [8]: 28.8%; Activity [9]: 16.8%; Activity [10]: 53.8%; Activity [11]: 10%; Activity [12]: 7%; viability at 2 µg/mL [13]: 15.9%; Activity [15]: 39%; Activity [17]: 3.4%; viability at 2 µg/mL [18]: 3.8%; Activity [19]: 53%; Activity [20]: 14.8%; Activity [21]: 13%
Cc1cc(O)c2c(c1)C(=O)C=CC2=O [RAMENTACEONE] | 11.9 | 81.4 | 66.6 | 27.2 | IC50 [23]: 18.4 µM
CC(=O)Oc1cc(OC(C)=O)c2c(OC(C)=O)c(C)cc(Cl)c2c1OC(C)=O | 81.6 | 53.5 | 27.9 | 57.5 | –
CCOc1c(C)cc(Cl)c2c1C(=O)C=CC2=O | 26.2 | 37.3 | 33.2 | 32.2 | –
COc1cccc2c1C(=O)c1c(O)c3c(c(O)c1C2=O)C[C@@](O)(C(=O)CO)C[C@@H]3O[C@H]1C[C@H](N)[C@H](O)[C@H](C)O1 [DOXORUBICIN] | 0.01 | 0.01 | – | – | –

From ChEMBL document CHEMBL3351895, “Cytotoxicity of synthesized 1,4-naphthoquinone analogues on selected human cancer cell lines” (Bioorg Med Chem, 2014)
